# Test results from ChEMBL document CHEMBL2346497, “Synthesis of novel cognition enhancers with pyrazolo[5,1-c][1,2,4]benzotriazine core acting at γ-aminobutyric acid type A (GABA(A)) receptor” (Bioorg Med Chem, 2013).
# The source made the active and inactive calls. No cut-off for these calls is given here.
# Experiments:
# Bos taurus = species on record: Bos taurus; experiment: Displacement of [3H]Ro15-1788 from GABA-A receptor benzodiazepine binding site in bovine cerebral cortex membranes at 10 uM after 1 hr; assay type: cell membranes; settings: Membrane
# [1] = Displacement of [3H]Ro15-1788 from GABA-A receptor benzodiazepine binding site in bovine cerebral cortex membranes after 1 hr; assay type: cell membranes, Bos taurus, Membrane
# Mus musculus [2] = experiment: Anticonvulsant activity in CD1 albino mouse assessed as protection against pentylenetetrazole-induced convulsions at 10 mg/kg, po administered 30 mins prior to pentylenetetrazole challenge measured over 30 mins (reference value: 7.1%); assay type: functional
# Mus musculus [3] = experiment: Neurotoxicity in CD1 albino mouse assessed as decrease in number of falls from rotating rod at 30 mg/kg, po by rota-rod test relative to control; assay type: toxicity, organism-based; set-up: dose 30 mg/kg, route oral; settings: in vivo, TDE = time-dependent effect
# In short: (§1)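 Motor coordination was tested on a rota-rod turning at 24 rpm in male CD-1 mice dosed po in 1% CMC. Falls within 30 s were counted at a pretest and at 15, 30, 45 and 60 min after dosing. Each value is the mean of five mice, compared with CMC-treated controls.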
# Mus musculus [4] = experiment: Anxiolytic activity in CD1 albino mouse assessed as increase in time spent in illuminated side at 10 to 30 mg/kg, po administered 30 mins prior to testing measured for 5 mins by light-dark box test; assay type: functional, organism-based
# In short: (§2)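 Light/dark box: two equal acrylic compartments, one lit by a 60 W lamp, joined by a floor-level opening. Male CD-1 mice were dosed po in 1% CMC 30 min before the test, then placed in the centre of the lit side facing away from the dark side. Over 5 min, transfers and time in the light side were recorded, n = 8 mice per group.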
# Rattus norvegicus [5] = experiment: Procognitive effect in Harlan Wistar rat assessed as decrease in exploring time of unfamiliar rat during social investigatory behaviour at 10 mg/kg, po administered 30 mins prior to testing measured for 5 mins by social learning test relative to control; assay type: functional, organism-based; set-up: dose 10 mg/kg
# Rattus norvegicus [6] = experiment: Procognitive effect in Harlan Wistar rat assessed as exploring time of familiar rat during social investigatory behaviour at 10 mg/kg, po administered 30 mins prior to testing measured for 5 mins by social learning test (reference value: 27.6 secs); assay type: functional
# Mus musculus [7] = experiment: Antiamnesic activity in CD1 albino mouse assessed as reversal of scopolamine-induced amnesia at 1 mg/kg, po administered 30 mins prior to scopolamine challenge measured after 24 hrs by passive avoidance test; assay type: functional, organism-based; set-up: dose 1 mg/kg
# In short: (§3)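 Step-through passive avoidance in male CD-1 mice (22–24 g). Test drugs were given po, suspended in 1% carboxymethylcellulose at 10 ml/kg, 30 min before the training session. For the antiamnesic arm, scopolamine 1.5 mg/kg was injected immediately after punishment. Retention latency was compared with CMC-treated controls, n = 10–12 mice per group.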
# Mus musculus [8] = experiment: Cognitive enhancing effect in CD1 albino mouse assessed as increase in retention latency at 1 to 10 mg/kg, po administered 30 mins prior to testing measured after 24 hrs by passive avoidance test relative to control; assay type: functional, organism-based; in short: as §3
# Rattus norvegicus [9] = experiment: Procognitive effect in Harlan Wistar rat assessed as decrease in exploring time of unfamiliar rat during social investigatory behaviour at 30 mg/kg, po administered 30 mins prior to testing measured for 5 mins by social learning test relative to control; assay type: functional, organism-based; set-up: dose 30 mg/kg
# Rattus norvegicus [10] = experiment: Procognitive effect in Harlan Wistar rat assessed as exploring time of familiar rat during social investigatory behaviour at 30 mg/kg, po administered 30 mins prior to testing measured for 5 mins by social learning test (reference value: 27.6 secs); assay type: functional
# Mus musculus [11] = experiment: Cognitive enhancing effect in CD1 albino mouse assessed as increase in retention latency at 1 to 30 mg/kg, po administered 30 mins prior to testing measured after 24 hrs by passive avoidance test relative to control; assay type: functional, organism-based; in short: as §3
# Mus musculus [12] = experiment: Anxiolytic activity in CD1 albino mouse assessed as increase in time spent in illuminated side at 30 mg/kg, po administered 30 mins prior to testing measured for 5 mins by light-dark box test; assay type: functional, organism-based; set-up: dose 30 mg/kg; in short: as §2
# Rattus norvegicus [13] = experiment: Procognitive effect in Harlan Wistar rat assessed as decrease in exploring time of unfamiliar rat during social investigatory behaviour at 10 to 100 mg/kg, po administered 30 mins prior to testing measured for 5 mins by social learning test relative to control; assay type: functional, organism-based
# Rattus norvegicus [14] = experiment: Procognitive effect in Harlan Wistar rat assessed as exploring time of familiar rat during social investigatory behaviour at 100 mg/kg, po administered 30 mins prior to testing measured for 5 mins by social learning test (reference value: 27.6 secs); assay type: functional
# Mus musculus [15] = experiment: Cognitive enhancing effect in CD1 albino mouse assessed as increase in retention latency at 1 to 100 mg/kg, po administered 30 mins prior to testing measured after 24 hrs by passive avoidance test relative to control; assay type: functional, organism-based; in short: as §3
# Mus musculus [16] = experiment: Antiamnesic activity in CD1 albino mouse assessed as reversal of scopolamine-induced amnesia at 3 mg/kg, po administered 30 mins prior to scopolamine challenge measured after 24 hrs by passive avoidance test; assay type: functional, organism-based; set-up: dose 3 mg/kg
# Mus musculus [17] = experiment: Cognitive enhancing effect in CD1 albino mouse assessed as increase in retention latency at 3 to 30 mg/kg, po administered 30 mins prior to testing measured after 24 hrs by passive avoidance test relative to control; assay type: functional, organism-based; in short: as §3
# Mus musculus [18] = experiment: Neurotoxicity in CD1 albino mouse assessed as decrease in number of falls from rotating rod at 10 mg/kg, po by rota-rod test relative to control; assay type: toxicity, organism-based; set-up: dose 10 mg/kg, route oral; settings: in vivo, TDE = time-dependent effect; in short: as §1
# Mus musculus [19] = experiment: Anxiolytic activity in CD1 albino mouse assessed as increase in time spent in illuminated side at 10 mg/kg, po administered 30 mins prior to testing measured for 5 mins by light-dark box test in presence of flumazenil; assay type: functional, organism-based; set-up: dose 10 mg/kg
# In short: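 This is the mouse light/dark box (male CD-1, 22–24 g) with flumazenil added at 100 mg/kg po. Drugs were suspended in 1% CMC and given po at 10 ml/kg, 30 min before testing. Mice started in the centre of the lit side and explored for 5 min. Transfers and time in the light side were scored. Values are means of eight mice, compared with flumazenil-treated mice.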
# Mus musculus [20] = experiment: Anxiolytic activity in CD1 albino mouse assessed as increase in time spent in illuminated side at 10 mg/kg, po administered 30 mins prior to testing measured for 5 mins by light-dark box test; assay type: functional, organism-based; set-up: dose 10 mg/kg
# In short: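 Male CD-1 mice (22–24 g) were dosed po at 10 ml/kg with drug suspended in 1% carboxymethylcellulose, 30 min before the test. Each mouse was placed in the centre of the lit compartment of a two-compartment light/dark box, facing away from the dark side, and explored for 5 min. Transfers and time in the light side were recorded. Values are means of eight mice, analysed by ANOVA with Scheffé post-hoc.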
smiles,measurement,setting,value
Cn1cnc(-c2cnn3c2n[n+]([O-])c2ccc(OCc4ccccc4)cc23)n1,inhibition,Bos taurus,50%
Cc1cnn2c1n[n+]([O-])c1ccc(Cl)cc12,Ki,[1],315 nM
CN(C)/C=N/C(=O)c1cnn2c1n[n+]([O-])c1ccc(OCc3ccncc3)cc12,Ki,[1],515 nM
[O-][n+]1nc2c(-c3ncn[nH]3)cnn2c2cc(OCc3ccccc3)ccc21,Ki,[1],325 nM
same,Activity,Mus musculus [2],0%
same,Activity,Mus musculus [3],tde
same,Activity,Mus musculus [4],Active
same,Activity,Rattus norvegicus [5],inactive
same,Time,Rattus norvegicus [6],40.3 s
same,Activity,Mus musculus [7],Active
same,Activity,Mus musculus [8],Active
NC(=O)CN1CCCC1=O [PIRACETAM],Activity,Rattus norvegicus [9],inactive
same,Time,Rattus norvegicus [10],46.3 s
NC(=O)c1cnn2c1n[n+]([O-])c1ccc(OCc3ccncc3)cc12,Ki,[1],1200 nM
Cc1cnn2c1nnc1ccc(Cl)cc12,Ki,[1],400 nM
[O-][n+]1nc2c(I)cnn2c2cc(NCc3ccncc3)ccc21,Ki,[1],0.33 nM
Cc1noc(-c2cnn3c2n[n+]([O-])c2ccc(OCc4ccccc4)cc23)n1,Ki,[1],70.7 nM
same,Activity,Mus musculus [2],10%
same,Activity,Mus musculus [3],tde
same,Activity,Mus musculus [4],Active
same,Activity,Rattus norvegicus [5],inactive
same,Time,Rattus norvegicus [6],43.1 s
same,Activity,Mus musculus [7],Active
same,Activity,Mus musculus [11],Active
Cc1noc(-c2cnn3c2n[n+]([O-])c2ccc(OCc4cccs4)cc23)n1,Ki,[1],1620 nM
[O-][n+]1nc2c(I)cnn2c2cc(NCc3ccco3)ccc21,Ki,[1],0.23 nM
[O-][n+]1nc2c(I)cnn2c2cc(OCc3cccs3)ccc21,Activity,Mus musculus [2],0%
same,Activity,Mus musculus [3],tde
same,Activity,Mus musculus [12],Active
same,Activity,Rattus norvegicus [13],inactive
same,Time,Rattus norvegicus [14],41.9 s
same,Time,Rattus norvegicus [10],42.3 s
same,Time,Rattus norvegicus [6],32.5 s
same,Activity,Mus musculus [7],Active
same,Activity,Mus musculus [15],Active
[O-][n+]1nc2c(I)cnn2c2cc(NCc3ccccn3)ccc21,Ki,[1],0.72 nM
CN(C)/C=N/C(=O)c1cnn2c1n[n+]([O-])c1ccc(OCc3cccs3)cc12,Ki,[1],620 nM
CN(C)/C=N/C(=O)c1cnn2c1n[n+]([O-])c1ccc(OCc3ccccc3)cc12,Ki,[1],86.6 nM
[O-][n+]1ccc(COc2ccc3c(c2)n2ncc(I)c2n[n+]3[O-])cc1,Ki,[1],20.4 nM
NC(=O)c1cnn2c1n[n+]([O-])c1ccc(OCc3ccccc3)cc12,Ki,[1],324 nM
NC(=O)c1cnn2c1n[n+]([O-])c1ccc(OCc3cccs3)cc12,Ki,[1],960 nM
Cc1cnn2c1n[n+]([O-])c1ccc(OCc3ccnc(Cl)c3)cc12,Ki,[1],7.49 nM
Cn1ncnc1-c1cnn2c1n[n+]([O-])c1ccc(OCc3ccccc3)cc12,inhibition,Bos taurus,46%
[O-][n+]1nc2c(-c3ncn[nH]3)cnn2c2cc(OCc3ccncc3)ccc21,Ki,[1],168 nM
Cc1cnn2c1n[n+]([O-])c1ccc(OCc3ccco3)cc12,Ki,[1],30.9 nM
Cc1noc(-c2cnn3c2n[n+]([O-])c2ccc(OCc4ccncc4)cc23)n1,Ki,[1],453 nM
same,Activity,Mus musculus [2],10%
same,Activity,Mus musculus [3],tde
same,Activity,Mus musculus [4],Active
same,Activity,Rattus norvegicus [5],inactive
same,Time,Rattus norvegicus [6],44.6 s
same,Activity,Mus musculus [16],Active
same,Activity,Mus musculus [17],Active
CN1C(=O)CN=C(c2ccccc2)c2cc(Cl)ccc21 [DIAZEPAM],Activity,Mus musculus [2],100%
same,Activity,Mus musculus [18],tde
same,Activity,Mus musculus [19],inactive
same,Activity,Mus musculus [20],Active
